IC50 and Activity data for 22 molecules are collected here from ChEMBL document CHEMBL1151690, “The design, synthesis, and anti-tumor mechanism study of N-phosphoryl amino acid modified resveratrol analogues” (Bioorg Med Chem, 2008).

The term IC50 denotes the concentration that inhibits the measured activity by half. High values mean lower potency, low ones higher potency.

Activity calls are given as the source filed them. No cut-off for these calls is given here.

A short description of test [1]: Antiproliferative activity against human CNE1 cells after 72 hrs by MTT assay. The test is classed as functional, cell-based. The conditions noted are these: CNE. Summed up: (§1)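 MTT assay. Cells were grown in DMEM with 10% FBS, penicillin and streptomycin at 37 °C in 5% CO2, seeded in 96-well plates and exposed to compounds at 0.5–100 μM for 72 h. They were then given MTT (5 mg/ml) for 4 h, the formazan was dissolved in DMSO and A595 was read. IC50 is the mean ± SEM of three experiments.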
On the technique in general: Tetrazolium dyes change colour on reduction, which living cells bring about.

A short description of test [2]: (§2) Antiproliferative activity against human CNE2 cells after 72 hrs by MTT assay. The test is classed as functional, cell-based. The conditions noted are these: CNE-2, 72 h. The method, boiled down:
as §1

In test [3] the test system is CNE-2. The description is as §2. The test is classed as functional, cell-based. Summed up: as §1
Test [4] relates to CNE-2. The test is described as follows: Induction of apoptosis in human CNE2 cells assessed as DNA fragmentation at 50 uM after 24 hrs by agarose gel electrophoresis. The test is classed as functional, cell-based. Summed up: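 CNE-2 cells were treated at 50 μM for 24 h, with untreated cells as control. DNA was obtained by standard digestion and organic extraction, run on a 2% agarose gel and stained with ethidium bromide to detect ladders.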

The subject of a further test is K562. The test is described as follows: Antiproliferative activity against human K-562 cells after 72 hrs by MTT assay. Conditions: K562, 72 h. The test is classed as functional, cell-based. The method, boiled down:
(§3)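 IC50 from 72 h of compound treatment, reported as the mean ± SEM of three experiments, with significance set at P < 0.05.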

Test [5] relates to CNE-2. Description: Antiproliferative activity against human CNE2 cells at 5.06 uM by MTT assay. Format: functional, cell-based. Conditions: TDE = time-dependent effect.
Test [6] in a line: Cell cycle arrest in human CNE2 cells assessed as accumulation at sub-G0-G1 phase visualized by propidium iodide staining at 50 uM after 24 hrs by flow cytometry. Format: functional, cell-based. The conditions noted are these: CNE-2. The method, boiled down: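 CNE-2 cells were treated at 50 μM for 24 h, stained with propidium iodide and analysed by flow cytometry of DNA-content histograms. Apoptotic events were scored as the sub-G0–G1 population, and the cell-cycle phase distribution was also recorded.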
(In flow cytometry, cells or beads pass a laser one at a time.)

The subject of the next test is HeLa. The test is described as follows: Antiproliferative activity against human HeLa cells after 72 hrs by MTT assay. The test is classed as functional, cell-based. Summed up:
as §3

Test [7] concerns CNE-2. The test is described as follows: Induction of apoptosis in human CNE2 cells assessed as caspase 3-mediated PARP cleavage at 50 uM after 24 hrs by enhanced chemiluminescence detection. The test is classed as functional, cell-based. The method, boiled down: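 CNE-2 cells were treated at 50 μM for 24 h and lysed on ice for 30 min in Tris/EDTA/NaCl/SDS/Triton/deoxycholate/PMSF buffer. Cytosolic protein (25 μg, 15,000g supernatant) was run on 12% SDS-PAGE and blotted to nitrocellulose. Blots were probed with anti-PARP (1:1000) in milk block, and the 89 kDa cleaved band was detected by ECL.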

The test system of test [8] is CNE-2. The test is described as follows: Antiproliferative activity against human CNE2 cells at 5.19 uM by MTT assay. The test is classed as functional, cell-based. Conditions: TDE = time-dependent effect.
The subject of test [9] is CNE-2. Description: Antiproliferative activity against human CNE2 cells at 9.86 uM by MTT assay. Format: functional, cell-based. Conditions: TDE = time-dependent effect. The method, boiled down:
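CNE-2 nasopharyngeal carcinoma cells were grown in DMEM with 10% FBS and penicillin/streptomycin at 37 °C under 5% CO2. Cells were seeded in 96-well plates and exposed to compound at 0.5–100 µM for 24, 48 or 72 h; tabulated values are from 72 h. MTT (5 mg/ml) was added for 4 h, formazan dissolved in DMSO, A595 read. IC50 reported as mean ± SEM, three experiments.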

The test system of test [10] is CNE-2. The test is described as follows: Induction of apoptosis in human CNE2 cells assessed as late stage apoptotic cell count at 5 uM after 24 hrs by Annexin-V-FITC/PI binding assay. Format: functional. Summed up:
(§4)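 CNE-2 cells were treated at 5, 10, 25 or 50 μM for 24 h, collected, washed in ice-cold PBS, stained with Annexin-V-FITC and PI, and analysed by flow cytometry. Annexin-V+/PI− cells were counted as early apoptotic and double-positive cells as late apoptotic.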

For test [11], the system named is CNE-2. The test is described as follows: Induction of apoptosis in human CNE2 cells assessed as late stage apoptotic cell count at 25 uM after 24 hrs by Annexin-V-FITC/PI binding assay. The test is classed as functional. Summed up:
as §4

In test [12] the test system is CNE-2. Description: Induction of apoptosis in human CNE2 cells assessed as early stage apoptotic cell count at 25 uM after 24 hrs by Annexin-V-FITC/PI binding assay. The test is classed as functional. The method, boiled down:
as §4

Test [13] deals with CNE-2. Description: Induction of apoptosis in human CNE2 cells assessed as late stage apoptotic cell count at 10 uM after 24 hrs by Annexin-V-FITC/PI binding assay. The test is classed as functional. Summed up:
as §4

Test [14] concerns CNE-2. The test is described as follows: Induction of apoptosis in human CNE2 cells assessed as increase in caspase 9 activity at 50 uM upto 24 hrs. Format: functional, cell-based. The method, boiled down:
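CNE-2 cells were treated at 50 μM for 0, 2, 4, 8, 14 and 24 h, trypsinized, PBS-washed and lysed on ice for 15 min. Lysates were spun at 20,000g at 4 °C, and 0.1 mg protein (Bradford) was incubated with Ac-LEHD-pNA for 2 h at 37 °C. pNA release was recorded at A405.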

Test [15] concerns CNE-2. The test is described as follows: Induction of apoptosis in human CNE2 cells assessed as late stage apoptotic cell count at 50 uM after 24 hrs by Annexin-V-FITC/PI binding assay. The test is classed as functional. Summed up:
as §4

Test [16] deals with CNE-2. Description: Antiproliferative activity against human CNE2 cells at 3.45 uM by MTT assay. Format: functional, cell-based. Conditions: TDE = time-dependent effect.
In test [17] the test system is CNE-2. The test is described as follows: Induction of apoptosis in human CNE2 cells assessed as early stage apoptotic cell count at 50 uM after 24 hrs by Annexin-V-FITC/PI binding assay. Format: functional. Summed up:
as §4

Test [18] concerns CNE-2. Description: Induction of apoptosis in human CNE2 cells assessed as early stage apoptotic cell count at 10 uM after 24 hrs by Annexin-V-FITC/PI binding assay. Format: functional. Summed up: as §4
The test system of test [19] is CNE-2. Description: Induction of apoptosis in human CNE2 cells assessed as intracellular ROS production visualized by DCFH-DA after 30 hrs by FACS analysis. The test is classed as functional, cell-based. Summed up:
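CNE-2 cells were treated at 50 μM for 0–30 h (0, 2, 4, 6, 8, 13, 19, 24, 30 h), trypsinized, centrifuged and PBS-washed. They were loaded with DCFH-DA (10 μM) at 37 °C for 30 min, and the percentage of cells with higher DCF fluorescence was measured by FACS.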

For test [20], the system named is CNE-2. The test is described as follows: Induction of apoptosis in human CNE2 cells assessed as early stage apoptotic cell count at 5 uM after 24 hrs by Annexin-V-FITC/PI binding assay. Format: functional. Summed up:
as §4

Turning to `CC(C)OP(=O)(N[C@@H](C)C(=O)Nc1ccc(/C=C/c2ccccc2)cc1)OC(C)C`, the IC50 in [1] is 25.4 µM; in test [2] it was 12.8 µM.
For `CC(C)C[C@H](NP(=O)(OC(C)C)OC(C)C)C(=O)Nc1ccc(/C=C/c2ccccc2)cc1`, in that order: 54.3 µM and 65.6 µM.
Regarding `COc1cc(/C=C/c2ccc(NC(=O)[C@H](C)NP(=O)(OC(C)C)OC(C)C)cc2)cc(OC)c1`, the IC50 in [1] turned out to be 29.2 µM; in test [2] it was 11.7 µM.
In the same order, the values of `CC(C)OP(=O)(OC(C)C)N1CCC[C@H]1C(=O)Nc1ccc(/C=C/c2ccccc2)cc1` are 10.1 µM and 12.2 µM.
For `Nc1ccc(/C=C/c2ccccc2)cc1` [(E)-4-STYRYLANILINE], the IC50 in test [1] was found to be 54.5 µM; in [2], 98.7 µM.
As for `COc1cc(/C=C/c2ccc(NC(=O)CCCCCNP(=O)(OC(C)C)OC(C)C)cc2)cc(OC)c1`, the IC50 in test [1] was determined as 6.37 µM; in [2] it was 5.06 µM; in the test on K562, 6.89 µM; in the test with HeLa, 6.41 µM. Further, the Activity result with CNE-2 [3] is “Dose-dependent effect”; in the test with CNE-2 [5], “tde”; in test [6], 57%. For the same molecule, the result in the test with CNE-2 [4] and in the test with CNE-2 [7] was Active.
`COc1cc(/C=C/c2ccc(NC(=O)CCNP(=O)(OC(C)C)OC(C)C)cc2)cc(OC)c1`: the values for the IC50 in test [1] and in [2] were 10.1 µM and 8.19 µM, respectively.
For the molecule `COc1cc(/C=C/c2ccc(NC(=O)[C@@H](NP(=O)(OC(C)C)OC(C)C)C(C)C)cc2)cc(OC)c1`, the IC50 in test [1] is 116 µM; in test [2], 77.4 µM.
With `COc1cc(/C=C/c2ccc(NC(=O)[C@H](CC(C)C)NP(=O)(OC(C)C)OC(C)C)cc2)cc(OC)c1`, the IC50 worked out at 55.3 µM in [1] and 14.3 µM in test [2].
As for `Oc1ccc(/C=C/c2cc(O)cc(O)c2)cc1` [RESVERATROL], the IC50 in test [1] came out at 67.6 µM; in [2], 52.3 µM.
For the molecule `CC(C)OP(=O)(NCCCCC(=O)Nc1ccc(/C=C/c2ccccc2)cc1)OC(C)C`, the IC50 in [1] worked out at 6.36 µM; in [2], 5.19 µM; in the test on K562, 9.58 µM; in the test with HeLa, 9.75 µM. In addition, the Activity result is “Dose-dependent effect” in the test with CNE-2 [3], “tde” in the test on CNE-2 [8] and 45.3% in test [6]. For the same molecule, the outcome in the test with CNE-2 [4] and in the test with CNE-2 [7] was Active.
As for `CC(C)OP(=O)(N[C@H](C(=O)Nc1ccc(/C=C/c2ccccc2)cc1)C(C)C)OC(C)C`, the IC50 in test [1] was 49.3 µM; in [2], 128 µM.
For `COc1cc(/C=C/c2ccc(NC(=O)[C@@H]3CCCN3P(=O)(OC(C)C)OC(C)C)cc2)cc(OC)c1`, the IC50 was 8.11 µM in [1], 9.86 µM in [2], 9.15 µM in the test with K562 and 9.53 µM in the test with HeLa. For the same molecule, the Activity result with CNE-2 [3] was “Dose-dependent effect”; in the test with CNE-2 [9] it was “tde”; in test [6], 32.1%. Also, the result in the test on CNE-2 [4] and in the test with CNE-2 [7] was Active.
For `CC(C)OP(=O)(NCCCC(=O)Nc1ccc(/C=C/c2ccccc2)cc1)OC(C)C`, the results for the IC50 in test [1] and in [2] were 9.03 µM and 6.47 µM, respectively.
On to `COc1cc(/C=C/c2ccc(NC(=O)CCCCNP(=O)(OC(C)C)OC(C)C)cc2)cc(OC)c1`, for which the IC50 was found to be 5.67 µM in test [1], 3.45 µM in test [2], 5.32 µM with K562 and 5.62 µM in the test on HeLa. The Activity is 9.86% in the test on CNE-2 [10]; 41.12% in the test with CNE-2 [11]; “Dose-dependent effect” in the test with CNE-2 [3]; 21.24% in the test with CNE-2 [12]; 22.51% with CNE-2 [13]; 66.79% in the test with CNE-2 [15]. Further, the Activity result in the test with CNE-2 [16] is “tde”; with CNE-2 [17] it was 18.78%; in the test on CNE-2 [18] it was 16.24%; with CNE-2 [20] it was 6.45%; in [6], 91.6%. Besides, the outcome with CNE-2 [4], with CNE-2 [14], with CNE-2 [19] and with CNE-2 [7] was Active.
Turning to `COc1cc(/C=C/c2ccc(NC(=O)CCCNP(=O)(OC(C)C)OC(C)C)cc2)cc(OC)c1`, the values for the IC50 in test [1] and in test [2] were 12.3 µM and 15.2 µM, respectively.
As for `CC(C)OP(=O)(N[C@@H](Cc1ccccc1)C(=O)Nc1ccc(/C=C/c2ccccc2)cc1)OC(C)C`, the IC50 in test [1] worked out at 83.7 µM; in test [2] it was 92.1 µM.
Take `CC(C)OP(=O)(NCCCCCC(=O)Nc1ccc(/C=C/c2ccccc2)cc1)OC(C)C`: the IC50 in test [1] worked out at 8.58 µM; in test [2], 24.3 µM.
As for `COc1cc(/C=C/c2ccc(NC(=O)[C@H](Cc3ccccc3)NP(=O)(OC(C)C)OC(C)C)cc2)cc(OC)c1`, the IC50 is 43.4 µM in test [1] and 9.83 µM in test [2].
As to `CC(C)OP(=O)(NCCC(=O)Nc1ccc(/C=C/c2ccccc2)cc1)OC(C)C`, the IC50 in [1] was 29.8 µM; in [2] it was 6.81 µM.
Turning to `COc1cc(/C=C/c2ccc(NC(=O)CNP(=O)(OC(C)C)OC(C)C)cc2)cc(OC)c1`, the IC50 was determined as 8.91 µM in test [1] and 7.12 µM in [2].
For `CC(C)OP(=O)(NCC(=O)Nc1ccc(/C=C/c2ccccc2)cc1)OC(C)C`, in that order: 7.5 µM and 7.01 µM.
